ChEMBL document CHEMBL1156892, “Synthesis and in vitro evaluation of bisphosphonated glycopeptide prodrugs for the treatment of osteomyelitis” (Bioorg Med Chem Lett, 2010)
≈ marks a conversion by molar mass, not a printed value.

Key:
Staphylococcus aureus [1] = assay: Antibacterial activity against Staphylococcus aureus ATCC 13709 in cation adjusted Mueller-Hinton broth by […] assay in presence of 50% human serum; format: functional
In short: (§1)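 MIC determination against S. aureus ATCC13709. Medium is cation-adjusted Mueller-Hinton broth, alone or supplemented with mouse, human or rat serum as specified per line.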

Oryctolagus cuniculus = species on record: Oryctolagus cuniculus; assay: Binding affinity to rabbit bone assessed as drug level bound to bone powder at 0.25 to 4 ug/ml after 24 hrs; format: tissue-based; conditions: Bone element
Staphylococcus aureus [2] = assay: Antibacterial activity against Staphylococcus aureus ATCC 13709 in cation adjusted Mueller-Hinton broth by […] assay; format: functional; in short: as §1
Staphylococcus aureus [3] = assay: Antibacterial activity against Staphylococcus aureus ATCC 13709 in cation adjusted Mueller-Hinton broth by […] assay in presence of 50% rat serum; format: functional; in short: as §1
Staphylococcus aureus [4] = assay: Antibacterial activity against Staphylococcus aureus ATCC 13709 in cation adjusted Mueller-Hinton broth by […] assay in presence of 50% mouse serum; format: functional; in short: as §1
[5] = Stability in phosphate buffered saline assessed as conversion of drug to oritavancin after 24 hrs; format: physicochemical; conditions: buffer, BLD = below limit of detection
In short: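 Prodrugs incubated 24 h in phosphate-buffered saline. Regeneration of parent drug is expressed as % conversion. Parallel incubations were run in 50% rat or human serum diluted in PBS to assess enzymatic cleavage.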

Staphylococcus aureus [6] = assay: Antibacterial activity against Staphylococcus aureus ATCC 13709 in cation adjusted Mueller-Hinton broth by […] assay in presence of 50% human serum in absence of polysorbate-80; format: functional
In short: (§2)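 MIC against S. aureus ATCC13709 in cation-adjusted Mueller-Hinton broth, alone or with mouse, human or rat serum, run without polysorbate-80 in the medium.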

Staphylococcus aureus [7] = assay: Antibacterial activity against Staphylococcus aureus ATCC 13709 in cation adjusted Mueller-Hinton broth by […] assay in presence of 50% rat serum in absence of polysorbate-80; format: functional; in short: as §2
Streptococcus pneumoniae = assay: Antibacterial activity against Streptococcus pneumoniae ATCC 700902 by agar diffusion assay; format: functional
Staphylococcus aureus [8] = assay: Antibacterial activity against Staphylococcus aureus ATCC 13709 in cation adjusted Mueller-Hinton broth by […] assay in presence of 50% mouse serum in absence of polysorbate-80; format: functional; in short: as §2
Staphylococcus aureus [9] = assay: Antibacterial activity against Staphylococcus aureus ATCC 13709 in cation adjusted Mueller-Hinton broth by […] assay in absence of polysorbate-80; format: functional; in short: as §2

| SMILES | MIC (Staphylococcus aureus [1]) | Activity (Oryctolagus cuniculus) | MIC (Staphylococcus aureus [2]) | MIC (Staphylococcus aureus [3]) | MIC (Staphylococcus aureus [4]) | Activity [5] | MIC (Staphylococcus aureus [6]) | MIC (Staphylococcus aureus [7]) | MIC (Streptococcus pneumoniae) | MIC (Staphylococcus aureus [8]) | MIC (Staphylococcus aureus [9]) |
| --- | --- | --- | --- | --- | --- | --- | --- | --- | --- | --- | --- |
| CN[C@H](CC(C)C)C(=O)N[C@H]1C(=O)N[C@@H](CC(N)=O)C(=O)N[C@H]2C(=O)N[C@H]3C(=O)N[C@H](C(=O)N[C@H](C(=O)OCC(=O)Nc4ccc(CC(P(=O)(O)O)P(=O)(O)O)cc4)c4cc(O)cc(O)c4-c4cc3ccc4O)[C@H](O)c3cc(Cl)c(c(Cl)c3)Oc3cc2cc(c3O[C@H]2O[C@@H](CO)[C@@H](O)[C@H](O)[C@H]2O[C@@H]2C[C@@](C)(N)[C@@H](O)[C@@H](C)O2)Oc2ccc(cc2Cl)[C@H]1O | 16 µg/mL | 96.7% | 16 µg/mL (≈ 8.86 µM) | 32 µg/mL | 16 µg/mL |  |  |  |  |  |  |
| CC(C)C[C@H](C(=O)N[C@H]1C(=O)N[C@@H](CC(N)=O)C(=O)N[C@H]2C(=O)N[C@H]3C(=O)N[C@H](C(=O)N[C@H](C(=O)O)c4cc(O)cc(O)c4-c4cc3ccc4O)[C@H](O[C@H]3C[C@](C)(N)[C@@H](O)[C@H](C)O3)c3cc(Cl)c(c(Cl)c3)Oc3cc2cc(c3O[C@H]2O[C@@H](CO)[C@@H](O)[C@H](O)[C@H]2O[C@@H]2C[C@@](C)(NCc3ccc(-c4ccc(Cl)cc4)cc3)[C@@H](O)[C@@H](C)O2)Oc2ccc(cc2Cl)[C@H]1O)N(C)C(=O)OCOC(=O)CCCC(P(=O)(O)O)P(=O)(O)O | > 32 µg/mL | 99.9% | 32 µg/mL (≈ 14.9 µM) | 32 µg/mL | 32 µg/mL | BLD |  |  |  |  |  |
| CC(C)C[C@H](C(=O)N[C@H]1C(=O)N[C@@H](CC(N)=O)C(=O)N[C@H]2C(=O)N[C@H]3C(=O)N[C@H](C(=O)N[C@H](C(=O)O)c4cc(O)cc(O)c4-c4cc3ccc4O)[C@H](O[C@H]3C[C@](C)(N)[C@@H](O)[C@H](C)O3)c3cc(Cl)c(c(Cl)c3)Oc3cc2cc(c3O[C@H]2O[C@@H](CO)[C@@H](O)[C@H](O)[C@H]2O[C@@H]2C[C@@](C)(NCc3ccc(-c4ccc(Cl)cc4)cc3)[C@@H](O)[C@@H](C)O2)Oc2ccc(cc2Cl)[C@H]1O)N(C)C(=O)CC(P(=O)(O)O)P(=O)(O)O | 32 µg/mL | 99.9% | 32 µg/mL (≈ 15.7 µM) | 4 µg/mL | 4 µg/mL |  |  |  |  |  |  |
| CN[C@H](CC(C)C)C(=O)N[C@H]1C(=O)N[C@@H](CC(N)=O)C(=O)N[C@H]2C(=O)N[C@H]3C(=O)N[C@H](C(=O)N[C@H](C(=O)OCC(=O)Nc4ccc(CC(P(=O)(O)O)P(=O)(O)O)cc4)c4cc(O)cc(O)c4-c4cc3ccc4O)[C@H](O[C@H]3C[C@](C)(N)[C@@H](O)[C@H](C)O3)c3cc(Cl)c(c(Cl)c3)Oc3cc2cc(c3O[C@H]2O[C@@H](CO)[C@@H](O)[C@H](O)[C@H]2O[C@@H]2C[C@@](C)(NCc3ccc(-c4ccc(Cl)cc4)cc3)[C@@H](O)[C@@H](C)O2)Oc2ccc(cc2Cl)[C@H]1O | > 32 µg/mL |  | > 32 µg/mL | 8 µg/mL | 8 µg/mL |  |  |  |  |  |  |
| CN[C@H](CC(C)C)C(=O)N[C@H]1C(=O)N[C@@H](CC(N)=O)C(=O)N[C@H]2C(=O)N[C@H]3C(=O)N[C@H](C(=O)N[C@H](C(=O)O)c4cc(O)cc(O)c4-c4cc3ccc4O)[C@H](O[C@H]3C[C@](C)(N)[C@@H](O)[C@H](C)O3)c3ccc(c(Cl)c3)Oc3cc2cc(c3O[C@@H]2O[C@H](CO)[C@@H](O)[C@H](O)[C@H]2O[C@H]2C[C@](C)(NCc3ccc(-c4ccc(Cl)cc4)cc3)[C@@H](O)[C@H](C)O2)Oc2ccc(cc2Cl)[C@H]1O [ORITAVANCIN] |  |  |  |  |  |  | 1 µg/mL | 0.25 µg/mL | 0.001 µg/mL (≈ 0.000558 µM) | 2 µg/mL | 0.5 µg/mL (≈ 0.279 µM) |
| CN[C@H](CC(C)C)C(=O)N[C@H]1C(=O)N[C@@H](CC(N)=O)C(=O)N[C@H]2C(=O)N[C@H]3C(=O)N[C@H](C(=O)N[C@H](C(=O)OCC(=O)NC(P(=O)(O)O)P(=O)(O)O)c4cc(O)cc(O)c4-c4cc3ccc4O)[C@H](O)c3cc(Cl)c(c(Cl)c3)Oc3cc2cc(c3O[C@H]2O[C@@H](CO)[C@@H](O)[C@H](O)[C@H]2O[C@@H]2C[C@@](C)(N)[C@@H](O)[C@@H](C)O2)Oc2ccc(cc2Cl)[C@H]1O | 8 µg/mL | 96.5% | 16 µg/mL (≈ 9.33 µM) | 32 µg/mL | 16 µg/mL |  |  |  |  |  |  |
| CC(C)C[C@H](C(=O)N[C@H]1C(=O)N[C@@H](CC(N)=O)C(=O)N[C@H]2C(=O)N[C@H]3C(=O)N[C@H](C(=O)N[C@H](C(=O)O)c4cc(O)cc(O)c4-c4cc3ccc4O)[C@H](O[C@H]3C[C@](C)(N)[C@@H](O)[C@H](C)O3)c3cc(Cl)c(c(Cl)c3)Oc3cc2cc(c3O[C@H]2O[C@@H](CO)[C@@H](O)[C@H](O)[C@H]2O[C@@H]2C[C@@](C)(NCc3ccc(-c4ccc(Cl)cc4)cc3)[C@@H](O)[C@@H](C)O2)Oc2ccc(cc2Cl)[C@H]1O)N(C)C(=O)OCOC(=O)CCC(P(=O)(O)O)P(=O)(O)O | 4 µg/mL | 96.9% | 8 µg/mL (≈ 3.75 µM) | 1 µg/mL | 0.5 µg/mL |  |  |  |  |  |  |
| CC(C)C[C@H](C(=O)N[C@H]1C(=O)N[C@@H](CC(N)=O)C(=O)N[C@H]2C(=O)N[C@H]3C(=O)N[C@H](C(=O)N[C@H](C(=O)O)c4cc(O)cc(O)c4-c4cc3ccc4O)[C@H](O[C@H]3C[C@](C)(N)[C@@H](O)[C@H](C)O3)c3cc(Cl)c(c(Cl)c3)Oc3cc2cc(c3O[C@H]2O[C@@H](CO)[C@@H](O)[C@H](O)[C@H]2O[C@@H]2C[C@@](C)(NCc3ccc(-c4ccc(Cl)cc4)cc3)[C@@H](O)[C@@H](C)O2)Oc2ccc(cc2Cl)[C@H]1O)N(C)C(=O)CCC(P(=O)(O)O)P(=O)(O)O | > 32 µg/mL | 99.8% | > 32 µg/mL | > 32 µg/mL | > 32 µg/mL |  |  |  |  |  |  |
| CN[C@H](CC(C)C)C(=O)N[C@H]1C(=O)N[C@@H](CC(N)=O)C(=O)N[C@H]2C(=O)N[C@H]3C(=O)N[C@H](C(=O)N[C@H](C(=O)OCC(=O)NC(P(=O)(O)O)P(=O)(O)O)c4cc(O)cc(O)c4-c4cc3ccc4O)[C@H](O[C@H]3C[C@](C)(N)[C@@H](O)[C@H](C)O3)c3cc(Cl)c(c(Cl)c3)Oc3cc2cc(c3O[C@H]2O[C@@H](CO)[C@@H](O)[C@H](O)[C@H]2O[C@@H]2C[C@@](C)(NCc3ccc(-c4ccc(Cl)cc4)cc3)[C@@H](O)[C@@H](C)O2)Oc2ccc(cc2Cl)[C@H]1O | 32 µg/mL | 97.6% | 16 µg/mL (≈ 7.77 µM) | 2 µg/mL | 2 µg/mL |  |  |  |  |  |  |
